Source: ChEMBL document CHEMBL4396869, “Design and Synthesis of Selective Phosphodiesterase 4D (PDE4D) Allosteric Inhibitors for the Treatment of Fragile X Syndrome and Other Brain Disorders” (J Med Chem, 2019)
In brackets after ≈: the same amount, converted by molar mass. Activity calls are given as the source filed them. The rule behind the calls is not given here.

Assays:
[1] = (§1) Inhibition of recombinant human His6-tagged PDE4D7 UCR1 S129D mutant expressed in baculovirus infected Sf9 insect cells using cAMP as substrate preincubated for 5 to 10 mins followed by substrate addition and measured for 10 mins by yeast myokinase/pyruvate kinase/lactate dehydrogenase-coupled fluorescence assay
[2] = molecular target: 3',5'-cyclic-AMP phosphodiesterase 4B (Homo sapiens, UniProt Q07343, S133D); assay: as §1, with “PDE4B1” for “PDE4D7”, “S133D” for “S129D”
Sequence of 3',5'-cyclic-AMP phosphodiesterase 4B (Q07343 whole entry S133D, the tested form may be a part): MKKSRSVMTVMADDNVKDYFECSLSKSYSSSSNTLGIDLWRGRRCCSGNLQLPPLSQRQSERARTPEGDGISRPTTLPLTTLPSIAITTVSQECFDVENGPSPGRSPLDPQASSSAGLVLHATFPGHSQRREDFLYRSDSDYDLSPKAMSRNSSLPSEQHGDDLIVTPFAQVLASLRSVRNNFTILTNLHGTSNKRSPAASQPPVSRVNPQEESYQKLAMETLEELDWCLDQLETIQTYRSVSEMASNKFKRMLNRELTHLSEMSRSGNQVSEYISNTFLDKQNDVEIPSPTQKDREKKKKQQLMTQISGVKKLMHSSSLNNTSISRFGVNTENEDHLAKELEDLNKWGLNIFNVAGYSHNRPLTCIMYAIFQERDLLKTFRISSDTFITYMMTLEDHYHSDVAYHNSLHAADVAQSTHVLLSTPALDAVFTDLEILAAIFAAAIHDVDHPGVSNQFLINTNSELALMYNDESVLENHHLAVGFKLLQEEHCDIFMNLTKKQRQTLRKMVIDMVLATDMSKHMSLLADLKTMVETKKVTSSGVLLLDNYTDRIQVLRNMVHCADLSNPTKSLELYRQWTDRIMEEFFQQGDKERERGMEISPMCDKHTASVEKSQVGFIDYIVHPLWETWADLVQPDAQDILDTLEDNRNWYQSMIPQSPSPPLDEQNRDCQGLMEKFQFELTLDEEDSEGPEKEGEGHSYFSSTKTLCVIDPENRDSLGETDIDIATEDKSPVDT

[3] = species on record: Homo sapiens; assay: Selectivity ratio of IC50 for recombinant human wild-type His6-tagged PDE4D7 UCR1 domain (S129 residues) expressed in baculovirus infected Sf9 insect cells to IC50 for recombinant human His6-tagged PDE4D7 UCR1 S129D mutant expressed in baculovirus infected Sf9 insect cells
[4] = species on record: Homo sapiens; assay: Selectivity ratio of IC50 for recombinant human His6-tagged PDE4B1 UCR1 S133D mutant expressed in baculovirus infected Sf9 insect cells to IC50 for recombinant human His6-tagged PDE4D7 UCR1 S129D mutant expressed in baculovirus infected Sf9 insect cells
[5] = as §1, with “human wild-type” for “human”, “domain (S129 residues)” for “S129D mutant”
[6] = Protein binding in mouse plasma; assay type: ADME, cell-free; details: read-out: PPB
[7] = Aqueous kinetic solubility of the compound in pH 7.4 PBS buffer at 100 uM measured after 1 hr; assay type: physicochemical; details: pH 7.4, 1 h
[8] = Protein binding in dog plasma; assay type: ADME, cell-free, Canis lupus familiaris; details: read-out: PPB
[9] = test system: Mus musculus; assay: Memory enhancement effect in ICR mouse assessed as improvement in novel object discrimination at 3 to 30 mg/kg, po administered via gavage measured for 5 mins by open field test; assay type: functional, organism-based
Summary of the method: (§2)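 Male ICR mice (25–30 g), dosed by oral gavage in 5% DMSO, 5% Solutol in PBS. Three phases in an open field box: 10 min habituation on day 1, 5 min training with identical objects on day 2, 5 min test with familiar and novel objects on day 3 (24 h delay). Exploration times recorded; discrimination index d2 = (b − a)/(a + b).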

[10] = Protein binding in human plasma; assay type: ADME, cell-free
[11] = as §1, with “assay relative to control” for “assay”
[12] = Stability in mouse liver microsomes assessed as parent compound remaining at 1 uM measured after 30 mins by LC-MS/MS analysis; assay type: ADME, Microsome; details: read-out: Stability
Summary of the method: (§3)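 Liver microsome stability run by a contract lab using standard protocols. Parent compound remaining measured after 30 min incubation.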

[13] = Protein binding in rat plasma; assay type: ADME, cell-free; details: read-out: PPB
[14] = molecular target: Cytochrome P450 3A4 (Homo sapiens, UniProt P08684); assay: Inhibition of CYP3A4 (unknown origin) by fluorescence-based assay; assay type: ADME
Sequence of Cytochrome P450 3A4 (P08684 whole entry): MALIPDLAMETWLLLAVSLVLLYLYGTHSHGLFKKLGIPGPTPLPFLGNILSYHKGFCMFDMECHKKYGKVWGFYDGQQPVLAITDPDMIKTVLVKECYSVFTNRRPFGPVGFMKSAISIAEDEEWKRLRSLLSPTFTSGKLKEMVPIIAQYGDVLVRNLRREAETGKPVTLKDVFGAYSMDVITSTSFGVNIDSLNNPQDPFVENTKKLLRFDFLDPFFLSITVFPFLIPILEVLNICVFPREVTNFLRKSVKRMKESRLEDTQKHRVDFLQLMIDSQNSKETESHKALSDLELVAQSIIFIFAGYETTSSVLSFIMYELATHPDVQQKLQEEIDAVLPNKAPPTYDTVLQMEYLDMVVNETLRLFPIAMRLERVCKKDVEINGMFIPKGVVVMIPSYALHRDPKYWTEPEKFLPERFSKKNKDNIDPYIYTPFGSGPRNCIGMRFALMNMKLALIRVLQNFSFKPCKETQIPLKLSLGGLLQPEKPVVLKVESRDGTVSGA
Summary of the method: (§4)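 CYP inhibition run with a fluorescent substrate by a contract laboratory under standard protocols; IC50 reported.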

[15] = Ratio of AUC in po dosed mouse brain to plasma; assay type: ADME, organism-based
Summary of the method: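 Mice were dosed orally in 5% DMSO, 5% Solutol, 90% PBS. Drug exposure was measured in plasma and brain, and the ratio was taken from brain AUC over plasma AUC.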

[16] = Solubility of the compound in FaSSIF; assay type: physicochemical; details: simulated gi fluid
Summary of the method: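 Kinetic solubility measured in fasted state simulated intestinal fluid (FaSSIF), run by a contract lab using standard protocols.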

[17] = Therapeutic index, ratio of compound effect for induction of emesis in ICR mouse assessed as reduction in ketamine/xylazine-induced duration of anesthesia at 10 to 30 mg/kg, po to compound effect for memory enhancement effect in ICR mouse assessed as improvement in novel object discrimination at 1 to 3 mg/kg, po; assay type: toxicity, organism-based; details: in vivo
Summary of the method: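 Male ICR mice (25–30 g) were gavaged with compound in 5% DMSO, 5% Solutol in PBS. Object recognition ran as 10 min habituation on day 1, 5 min training on day 2 and 5 min testing on day 3, scored as d2 = (b−a)/(a+b). Thirty minutes after an oral dose, ketamine 80 mg/kg plus xylazine 10 mg/kg was given IP, and anesthesia duration was timed from loss to return of the righting reflex. The index compares effective doses in the two tests.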

[18] = Stability in rat liver microsomes assessed as parent compound remaining at 1 uM measured after 30 mins by LC-MS/MS analysis; assay type: ADME, Microsome; details: read-out: Stability; summary of the method: as §3
[19] = Half life in po dosed mouse brain; assay type: ADME, organism-based; details: in vivo
[20] = Permeability across apical to basal side in MDCK-MDR1 cells; assay type: ADME, cell-based, Canis lupus familiaris; details: dog
Summary of the method: (§5)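 Cellular permeability in MDCK-MDR1 cells, apical-to-basal and basal-to-apical, run by a contract lab using standard protocols. Efflux ratio taken as B-A/A-B.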

[21] = Stability in monkey liver microsomes assessed as parent compound remaining at 1 uM measured after 30 mins by LC-MS/MS analysis; assay type: ADME, Macaca mulatta, Microsome; details: rhesus monkey, read-out: Stability; summary of the method: as §3
[22] = molecular target: Cytochrome P450 2C19 (Homo sapiens, UniProt P33261); assay: Inhibition of […] (unknown origin) by fluorescence-based assay; assay type: ADME; summary of the method: as §4
Sequence of Cytochrome P450 2C19 (P33261 whole entry): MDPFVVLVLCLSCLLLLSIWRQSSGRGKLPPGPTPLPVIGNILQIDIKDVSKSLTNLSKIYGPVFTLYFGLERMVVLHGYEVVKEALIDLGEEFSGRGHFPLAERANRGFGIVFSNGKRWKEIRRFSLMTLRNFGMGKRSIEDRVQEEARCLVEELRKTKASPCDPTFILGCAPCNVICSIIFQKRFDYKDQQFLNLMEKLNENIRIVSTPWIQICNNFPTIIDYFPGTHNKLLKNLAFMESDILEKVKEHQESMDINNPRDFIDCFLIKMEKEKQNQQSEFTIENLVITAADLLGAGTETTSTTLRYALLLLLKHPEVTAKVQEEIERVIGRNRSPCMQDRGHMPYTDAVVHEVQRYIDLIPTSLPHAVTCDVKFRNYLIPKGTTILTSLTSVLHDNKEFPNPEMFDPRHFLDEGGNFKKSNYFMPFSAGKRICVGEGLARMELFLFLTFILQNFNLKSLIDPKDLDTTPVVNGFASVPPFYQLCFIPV

[23] = Half life in po dosed mouse plasma; assay type: ADME, organism-based; details: in vivo
[24] = Stability in human liver microsomes assessed as parent compound remaining at 1 uM measured after 30 mins by LC-MS/MS analysis; assay type: ADME, Microsome; details: read-out: Stability; summary of the method: as §3
[25] = Oral bioavailability in mouse; assay type: ADME, organism-based; details: in vivo
[26] = Stability in human hepatocytes assessed as parent compound remaining measured after 4 hrs by LC-UV/MS/MS analysis; assay type: ADME, cell-based, Hepatocyte; details: read-out: Stability
Summary of the method: (§6)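 Metabolite identification run with cryopreserved hepatocytes from male Wistar rats and from humans, 0.5×10^6 cells/mL in suspension, incubated 4 h at 37 °C. Incubation medium analysed by LC-UV/MS/MS.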

[27] = Permeability across basal to apical side in MDCK-MDR1 cells; assay type: ADME, cell-based, Canis lupus familiaris; details: dog; summary of the method: as §5
[28] = as §1, with “10 mins in presence of BSA by yeast” for “10 mins by yeast”
[29] = Aqueous kinetic solubility of the compound at pH 7 at 100 uM measured after 1 hr; assay type: physicochemical; details: buffer, pH 7, 1 h
[30] = Stability in dog liver microsomes assessed as parent compound remaining at 1 uM measured after 30 mins by LC-MS/MS analysis; assay type: ADME, Canis lupus familiaris, Microsome; details: read-out: Stability; summary of the method: as §3
[31] = test system: Mus musculus; assay: Memory enhancement effect in ICR mouse assessed as improvement in novel object discrimination at 1 to 3 mg/kg, po administered via gavage measured for 5 mins by open field test; assay type: functional, organism-based; summary of the method: as §2
[32] = Stability in Wistar rat hepatocytes assessed as parent compound remaining measured after 4 hrs by LC-UV/MS/MS analysis; assay type: ADME, cell-based, Hepatocyte; details: read-out: Stability; summary of the method: as §6
[33] = molecular target: Cytochrome P450 2C9 (Homo sapiens, UniProt P11712); assay: Inhibition of CYP2C9 (unknown origin) by fluorescence-based assay; assay type: ADME; summary of the method: as §4
Sequence of Cytochrome P450 2C9 (P11712 whole entry): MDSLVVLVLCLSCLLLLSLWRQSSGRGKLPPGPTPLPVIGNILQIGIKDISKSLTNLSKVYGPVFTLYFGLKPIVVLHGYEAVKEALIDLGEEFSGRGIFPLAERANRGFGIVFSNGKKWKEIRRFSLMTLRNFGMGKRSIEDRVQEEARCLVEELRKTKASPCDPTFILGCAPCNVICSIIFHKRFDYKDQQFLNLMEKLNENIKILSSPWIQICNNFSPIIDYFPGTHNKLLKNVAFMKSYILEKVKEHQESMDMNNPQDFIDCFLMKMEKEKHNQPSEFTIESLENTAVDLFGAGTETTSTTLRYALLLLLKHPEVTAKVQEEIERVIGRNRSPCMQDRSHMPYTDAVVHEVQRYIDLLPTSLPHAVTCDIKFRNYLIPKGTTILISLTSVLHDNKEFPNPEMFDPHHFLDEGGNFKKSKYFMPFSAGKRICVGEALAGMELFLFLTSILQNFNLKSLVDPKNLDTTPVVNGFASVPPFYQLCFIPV

[34] = molecular target: Cytochrome P450 2D6 (Homo sapiens, UniProt P10635); assay: Inhibition of CYP2D6 (unknown origin) by fluorescence-based assay; assay type: ADME; summary of the method: as §4
Sequence of Cytochrome P450 2D6 (P10635 whole entry): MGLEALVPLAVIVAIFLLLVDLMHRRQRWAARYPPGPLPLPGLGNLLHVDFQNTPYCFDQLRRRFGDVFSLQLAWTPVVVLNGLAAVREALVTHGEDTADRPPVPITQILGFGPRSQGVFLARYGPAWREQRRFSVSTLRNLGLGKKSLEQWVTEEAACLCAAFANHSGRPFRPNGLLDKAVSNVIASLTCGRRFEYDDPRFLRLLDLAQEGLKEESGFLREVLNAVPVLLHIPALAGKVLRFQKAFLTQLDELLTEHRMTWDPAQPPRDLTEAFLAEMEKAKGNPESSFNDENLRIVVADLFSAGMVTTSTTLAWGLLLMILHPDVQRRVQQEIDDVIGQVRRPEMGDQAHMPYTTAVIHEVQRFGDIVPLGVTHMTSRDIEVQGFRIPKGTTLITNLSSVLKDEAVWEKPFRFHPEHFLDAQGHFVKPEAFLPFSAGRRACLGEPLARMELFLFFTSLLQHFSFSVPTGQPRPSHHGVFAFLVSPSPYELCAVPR

[35] = test system: Mus musculus; assay: Induction of emesis in ICR mouse assessed as reduction in ketamine/xylazine-induced duration of anesthesia at 10 to 30 mg/kg, po pretreated for 30 mins followed by ketamine/xylazine addition; assay type: organism-based; details: in vivo
Summary of the method: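 Male ICR mice, 25–30 g. Test agents given by oral gavage in 5% DMSO, 5% Solutol in PBS, or rolipram IP; ketamine (80 mg/kg) plus xylazine (10 mg/kg) IP given 30 min after PO or 15 min after IP dosing. Endpoint: time from loss to return of righting reflex.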

[36] = Efflux ratio of permeability across basal to apical side over apical to basal side in MDCK-MDR1 cells; assay type: ADME, cell-based, Canis lupus familiaris; details: dog

## CCc1nc(Nc2ccc(C(N)=O)cc2)nc(-c2cccc(Cl)c2)n1
[1]
  IC50: 22 nM
[2]
  IC50: 44 nM
[3]
  Ratio IC50: 11
[4]
  Ratio IC50: 2
[5]
  IC50: 252 nM

## CNC(=O)Cc1ccc(Nc2cc(-c3cccc(Cl)c3)nc3c2CCC3)cc1
[1]
  IC50: 133 nM
[2]
  IC50: 98 nM
[5]
  IC50: 1990 nM

## CCc1cc(Cc2ccc(CC(=O)NCCO)cc2)nc(-c2cccc(Cl)c2)n1
[1]
  IC50: 0.8 nM
[2]
  IC50: 128 nM
[6]
  fraction unbound: 0.002 to 0.004
[7]
  Kinetic_solubility: 29 µM
[8]
  fraction unbound: 0.002 to 0.004
[9]
  Activity: Active
[10]
  PPB: 99.6 to 99.8%
[5]
  IC50: 885 nM
[11]
  Imax: 88%
[12]
  remaining at 0.5 h, 1 µM: 36%
[13]
  fraction unbound: 0.002 to 0.004
[14]
  IC50: 3100 nM

## CCc1cc(Cc2ccc(CCO)cc2)nc(-c2cccc(Cl)c2)n1
[1]
  IC50: 2 nM
[2]
  IC50: 584 nM
[5]
  IC50: 534 nM

## CCc1cc(Nc2ccc(CC(N)=O)cc2)nc(-c2cccc(Cl)c2)n1
[1]
  IC50: 2.6 nM
[2]
  IC50: 43 nM
[3]
  Ratio IC50: 56
[4]
  Ratio IC50: 17
[5]
  IC50: 146 nM

## OCCc1ccc(Nc2cc(-c3cccc(Cl)c3)nc3c2CCC3)cc1
[1]
  IC50: 9 nM
[2]
  IC50: 562 nM
[3]
  Ratio IC50: 226
[4]
  Ratio IC50: 60
[5]
  IC50: 2110 nM

## CCc1nc(Nc2ccc(CC(N)=O)cc2)nc(-c2cccc(Cl)c2)n1
[1]
  IC50: 5 nM
[2]
  IC50: 48 nM
[3]
  Ratio IC50: 41
[4]
  Ratio IC50: 10
[5]
  IC50: 203 nM

## CCc1nc(Nc2ccc(CC(=O)O)cc2)nc(-c2cccc(Cl)c2)n1
[1]
  IC50: 681 nM
[2]
  IC50: 781 nM
[3]
  Ratio IC50: 6
[4]
  Ratio IC50: 1
[5]
  IC50: 4040 nM

## CCc1nc(Nc2ccc(CO)cc2)nc(-c2cccc(Cl)c2)n1
[1]
  IC50: 12 nM
[2]
  IC50: 105 nM
[5]
  IC50: 351 nM

## CN(C)C(=O)Cc1ccc(Nc2cc(-c3cccc(Cl)c3)nc3c2CCC3)cc1
[1]
  IC50: 51 nM
[2]
  IC50: 356 nM
[5]
  IC50: 914 nM

## NC(=O)Cc1ccc(Nc2cc(-c3cccc(Cl)c3)nc3c2CCC3)cc1
[1]
  IC50: 42.1 nM
[2]
  IC50: 136 nM
[3]
  Ratio IC50: 40
[4]
  Ratio IC50: 3
[5]
  IC50: 1660 nM

## CCc1cc(Cc2ccc(CC(N)=O)cc2)nc(-c2cccc(Cl)c2)n1
[15]
  Ratio AUC: 2.7
[16]
  solubility: 100 µM (≈ 36.6 µg/mL)
[17]
  selectivity ratio: 10
[18]
  remaining at 0.5 h, 1 µM: 54 to 90%
[19]
  t1/2: 26.4 min
[20]
  permeability: 24.1 ×10⁻⁶ cm/s
[1]
  IC50: 1.7 nM
[21]
  remaining at 0.5 h, 1 µM: 54 to 90%
[2]
  IC50: 225 nM
[6]
  fraction unbound: 0.002 to 0.005
[22]
  IC50: 29000 nM
[8]
  fraction unbound: 0.002 to 0.005
[23]
  t1/2: 27.6 min
[24]
  remaining at 0.5 h, 1 µM: 54 to 90%
[25]
  bioavailability: 53%
[10]; read-out: PPB
  fraction unbound: 0.002 to 0.005
[3]
  Ratio IC50: 184
[26]
  remaining at 4 h: 93.2%
[4]
  Ratio IC50: 132
[27]
  permeability: 22 ×10⁻⁶ cm/s
[5]
  IC50: 313 nM
[28]
  inhibition: Active
[29]
  Kinetic_solubility: < 1.6 µM
[30]
  remaining at 0.5 h, 1 µM: 54 to 90%
[31]
  Activity: Active
[32]
  remaining at 4 h: 66.8%
[33]
  IC50: > 100000 nM
[34]
  IC50: > 100000 nM
[12]
  remaining at 0.5 h, 1 µM: 54 to 90%
[35]
  Activity: Toxic
[36]
  Ratio: 0.9
[13]
  fraction unbound: 0.002 to 0.005
[14]
  IC50: 5900 nM

## CCc1cc(Nc2ccc(CCO)cc2)nc(-c2cccc(Cl)c2)n1
[1]
  IC50: 1.1 nM
[2]
  IC50: 57 nM
[5]
  IC50: 149 nM
